Measurements: ChEMBL document CHEMBL1132144, “Synthesis of 9-O-substituted derivatives of 9-hydroxy-5, 6-dimethyl-6H-pyrido[4,3-b]carbazole-1-carboxylic acid (2-(dimethylamino)ethyl)amide and their 10- and 11-methyl analogues with improved antitumor activity” (J Med Chem, 1999)

What was measured:
[1] = tested on: B16; test: Inhibition of murine B16 melanoma cell proliferation measured by the MTT assay; format: functional, cell-based; conditions: Mus musculus
Summary of the method: (§1)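 Murine L1210 leukemia and B16 melanoma cells were grown in RPMI 1640 with 10% fetal calf serum, 2 mM L-glutamine, penicillin/streptomycin and 10 mM HEPES (pH 7.4). Cells were exposed to nine serial drug dilutions in triplicate for about four doubling times (L1210 48 h, B16 96 h), then read by microculture tetrazolium (MTT) assay. IC50 is the concentration halving optical density versus untreated controls, averaged over ≥2 independent experiments.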

[2] = tested on: L1210; test: Inhibition of murine L1210 leukemia cell proliferation measured by the MTT assay; format: functional, cell-based; conditions: Mus musculus; summary of the method: as §1
[3] = tested on: Mus musculus; test: Long-term survivors among 7 mice infected with B16 melanoma, scored on day 90 at 320 mg/kg dose on day 1; format: functional
[4] = tested on: Mus musculus; test: Long-term survivors among 7 mice infected with P388 leukemia, scored on day 60 at 320 mg/kg dose on day 1; format: functional
Summary of the method: (§2)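 B6D2F1 mice in groups of 6–7 received 10^6 P388 cells ip on day 0. Dihydrochloride salts dissolved in water were injected iv on day 1 or on days 1, 5 and 9, at three doses and then five. Read-outs were % T/C (median survival treated/control × 100) and long-term survivors on day 60, both at the optimal dose (no toxic death, weight loss <20%).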

[5] = tested on: Mus musculus; test: Percent median survival time of mice injected with P388 leukemia, at a intravenous compound dose of 80 mg/kg
[6] = tested on: Mus musculus; test: Percent median survival time of mice injected with P388 leukemia, at a intravenous compound dose of 320 mg/kg
[7] = tested on: Mus musculus; test: Long-term survivors among 7 mice infected with B16 melanoma, scored on day 90 at 240 mg/kg dose on day 1; format: functional
[8] = tested on: Mus musculus; test: Long-term survivors among 7 mice infected with P388 leukemia, scored on day 60 at 240 mg/kg dose on day 1; format: functional; summary of the method: as §2
[9] = tested on: Mus musculus; test: Percent median survival time of mice injected with P388 leukemia, at a subcutaneous compound dose of 160 mg/kg; format: functional
[10] = tested on: Mus musculus; test: Percent median survival time of mice injected with P388 leukemia, at a subcutaneous compound dose of 240 mg/kg; format: functional
[11] = tested on: Mus musculus; test: Percent median survival time of mice injected with B16 melanoma, at a intraperitoneal compound dose of 80 mg/kg
[12] = tested on: Mus musculus; test: Long-term survivors among 6 mice infected with P388 leukemia, scored on day 90 at 20 mg/kg dose; format: functional
[13] = tested on: Mus musculus; test: Long-term survivors among 6 mice infected with P388 leukemia, scored on day 60 at 160 mg/kg dose on day 1; format: functional
Summary of the method: (§3)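 B6D2F1 mice in groups of 6–7 were inoculated ip on day 0 with 10^6 P388 cells. Dihydrochloride salts were dissolved in water and given iv on day 1 or on days 1, 5 and 9. Doses ranged from a low nontoxic dose to a toxic one. Long-term survivors were counted at day 60.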

[14] = tested on: Mus musculus; test: Long-term survivors among 6 mice infected with P388 leukemia, scored on day 60 at 160 mg/kg dose on day 1, 5, 9; format: functional; summary of the method: as §3
[15] = tested on: Mus musculus; test: Percent median survival time of mice intraperitoneally injected with P388 leukemia was determined from tested at 160 mg/kg at day1 dose to that of control; format: functional
Summary of the method: (§4)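 P388 leukemia in B6D2F1 mice (groups of 6–7), 10^6 cells inoculated ip on day 0. Dihydrochloride salts were dissolved in water and given iv on day 1 or on days 1, 5, 9. Three doses were tested, then five if active. %T/C = median survival treated/control × 100, reported at the optimal dose (no toxic death, weight loss <20%), from one or two representative experiments.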

[16] = tested on: Mus musculus; test: Percent median survival time of mice intraperitoneally injected with P388 leukemia was determined from tested at 160 mg/kg at day1,5,9 dose to that of control; format: functional; conditions: route intraperitoneal; summary of the method: as §4
[17] = tested on: Mus musculus; test: Percent median survival time of mice injected with B16 melanoma, at a intraperitoneal compound dose of 20 mg/kg
[18] = tested on: Mus musculus; test: Long-term survivors among 6 mice infected with B16 melanoma, scored on day 90 at 10 mg/kg dose on day 1; format: functional
[19] = tested on: Mus musculus; test: Long-term survivors among 6 mice infected with P388 leukemia, scored on day 60 at 10 mg/kg dose on day 1; format: functional; summary of the method: as §3
[20] = tested on: Mus musculus; test: Percent median survival time of mice injected with P388 leukemia, at a subcutaneous compound dose of 10 mg/kg; format: functional
[21] = tested on: Mus musculus; test: Percent median survival time of mice injected with P388 leukemia, at a intravenous compound dose of 5 mg/kg
[22] = tested on: Mus musculus; test: Percent median survival time of mice injected with B16 melanoma, at a intraperitoneal compound dose of 10 mg/kg
[23] = tested on: Mus musculus; test: Long-term survivors among 7 mice infected with B16 melanoma, scored on day 90 at 20 mg/kg dose on day 1; format: functional
[24] = tested on: Mus musculus; test: Long-term survivors among 7 mice infected with P388 leukemia, scored on day 90 at 20 mg/kg dose on day 1; format: functional
[25] = tested on: Mus musculus; test: Percent median survival time of mice injected with P388 leukemia, at a subcutaneous compound dose of 20 mg/kg on day 1, 5, 9; format: functional
[26] = tested on: Mus musculus; test: Long-term survivors among 12 mice infected with P388 leukemia, scored on day 60 at 10 mg/kg dose; format: functional; summary of the method: as §3
[27] = tested on: Mus musculus; test: Long-term survivors among 12 mice infected with P388 leukemia, scored on day 60 at 20 mg/kg dose; format: functional; summary of the method: as §3
[28] = tested on: Mus musculus; test: Percent median survival time of mice intraperitoneally injected with P388 leukemia was determined from tested at 10 mg/kg at day1,5,9 dose to that of control; format: functional; summary of the method: as §4
[29] = tested on: Mus musculus; test: Percent median survival time of mice intraperitoneally injected with P388 leukemia was determined from tested at 20 mg/kg at day1 dose to that of control; format: functional; conditions: route intraperitoneal; summary of the method: as §4
[30] = tested on: Mus musculus; test: Long-term survivors among 13 mice infected with B16 melanoma, scored on day 90 at 0.3-0.6 mg/kg dose
[31] = tested on: Mus musculus; test: Percent median survival time of mice injected with B16 melanoma, at a intraperitoneal compound dose of 0.3-0.6 mg/kg

Question: Which results are given for `Cc1c2ccnc(C(=O)NCCN(C)C)c2cc2c3cc(OC(=O)CCC(NC(=O)OC(C)(C)C)C(=O)O)ccc3n(C)c12` (configuration not stated)?
Answer: IC50 [1]: 4 nM; IC50 [2]: 89.3 nM; LTS [3]: 0; LTS [4]: 0; T/C [5]: >614%; T/C [6]: >614%

Question: How did the IC50 [1] turn out when `Cc1c2ccnc(C(=O)NCCN(C)C)c2cc2c3cc(OC(=O)NCCCC(=O)O)ccc3n(C)c12` was run?
Answer: 45.7 nM

Question: What about the IC50 [2] of the same molecule?
Answer: 522 nM

Question: What about the LTS [7] of the same molecule?
Answer: 0

Question: What about the LTS [8] of the same molecule?
Answer: 0

Question: What about the T/C [9] of the same molecule?
Answer: 109%

Question: And the T/C [10]?
Answer: 111%

Question: And the T/C [11]?
Answer: 139%

Question: Which IC50 [1] does the source give for `Cc1c2ccnc(C(=O)NCCN(C)C)c2cc2c3cc(OCCCCC(=O)O)ccc3n(C)c12` here?
Answer: 3470 nM

Question: And the IC50 [2]?
Answer: 4230 nM

Question: What about the LTS [12] of the same molecule?
Answer: 0

Question: What about the LTS [13] of the same molecule?
Answer: 0

Question: What about the LTS [14] of the same molecule?
Answer: 0

Question: What about the T/C [15] of the same molecule?
Answer: 107%

Question: And the T/C [16]?
Answer: 108%

Question: What about the T/C [17] of the same molecule?
Answer: 146%

Question: How did the IC50 [1] turn out when `Cc1c2ccnc(C(=O)NCCN(C)C)c2cc2c3cc(OC(=O)CCC(=O)OCc4ccccc4)ccc3n(C)c12` was run?
Answer: 9.9 nM

Question: What about the IC50 [2] of the same molecule?
Answer: 47.4 nM

Question: And the LTS [18]?
Answer: 1

Question: What about the LTS [19] of the same molecule?
Answer: 0

Question: And the T/C [20]?
Answer: 111%

Question: What about the T/C [21] of the same molecule?
Answer: 96%

Question: And the T/C [22]?
Answer: 169%

Question: What does the source list for `CCOCCC(=O)Oc1ccc2c(c1)c1cc3c(C(=O)NCCN(C)C)nccc3c(C)c1n2C`?
Answer: IC50 [1]: 3 nM; IC50 [2]: 5.7 nM; LTS [23]: 0; LTS [24]: 0; T/C [25]: 222%; T/C [22]: 157%

Question: With `Cc1c(O)ccc2c1c1cc3c(C(=O)NCCN(C)C)nccc3c(C)c1n2C` as the molecule, how does the IC50 [1] read?
Answer: 0.2 nM

Question: What about the IC50 [2] of the same molecule?
Answer: 3.5 nM

Question: What about the LTS [26] of the same molecule?
Answer: 0

Question: And the LTS [27]?
Answer: 0

Question: What about the T/C [28] of the same molecule?
Answer: 223%

Question: And the T/C [29]?
Answer: 211%

Question: And the LTS [30]?
Answer: 0

Question: And the T/C [31]?
Answer: 144%
